# Assay results from article PMC5808564 (ChemMedChem, 2017).
# What was measured:
# Plasma stability, mouse = type: in vitro ADME
# [1] = Aqueous solubility, kinetic solubility method; conditions: pH 7.4
# [2] = Microsomal stability, mouse; type: in vitro ADME
# [3] = molecular target: recombinant T. brucei hexokinase 1 (rTbHK1) (Trypanosoma brucei, UniProt Q38C42); assay: biochemical; type: biochemical; conditions: compared to bromide 2
# [4] = molecular target: T1, Serotonin (5-hydroxytryptamine) 5-HT1A (Homo sapiens, UniProt P08908); assay: PanLabs LeadProfilingScreen radioligand binding; conditions: read-out: percent inhibition
# T1 sequence (P08908 1-422): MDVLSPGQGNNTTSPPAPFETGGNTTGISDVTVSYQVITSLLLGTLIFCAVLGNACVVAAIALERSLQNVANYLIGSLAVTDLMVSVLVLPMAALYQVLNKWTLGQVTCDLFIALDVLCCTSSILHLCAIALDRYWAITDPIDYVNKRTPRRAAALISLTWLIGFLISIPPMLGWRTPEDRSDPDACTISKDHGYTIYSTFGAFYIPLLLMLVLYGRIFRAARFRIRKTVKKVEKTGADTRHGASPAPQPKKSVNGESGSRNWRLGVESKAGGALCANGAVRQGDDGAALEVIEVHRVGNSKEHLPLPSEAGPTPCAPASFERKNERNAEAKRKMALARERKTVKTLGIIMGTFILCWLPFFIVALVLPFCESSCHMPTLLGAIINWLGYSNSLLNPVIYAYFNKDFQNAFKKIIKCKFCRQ
# Outline: (§1)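 Test compound screened once, at 10 μM, against a panel of mammalian targets; each run in duplicate. Values are percent inhibition at that single concentration; no IC50 determinations were made.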
# Dopamine D1 = Dopamine D1 (Homo sapiens, UniProt P21728); assay: PanLabs LeadProfilingScreen radioligand binding; conditions: read-out: percent inhibition
# Dopamine D1, sequence (P21728 whole entry): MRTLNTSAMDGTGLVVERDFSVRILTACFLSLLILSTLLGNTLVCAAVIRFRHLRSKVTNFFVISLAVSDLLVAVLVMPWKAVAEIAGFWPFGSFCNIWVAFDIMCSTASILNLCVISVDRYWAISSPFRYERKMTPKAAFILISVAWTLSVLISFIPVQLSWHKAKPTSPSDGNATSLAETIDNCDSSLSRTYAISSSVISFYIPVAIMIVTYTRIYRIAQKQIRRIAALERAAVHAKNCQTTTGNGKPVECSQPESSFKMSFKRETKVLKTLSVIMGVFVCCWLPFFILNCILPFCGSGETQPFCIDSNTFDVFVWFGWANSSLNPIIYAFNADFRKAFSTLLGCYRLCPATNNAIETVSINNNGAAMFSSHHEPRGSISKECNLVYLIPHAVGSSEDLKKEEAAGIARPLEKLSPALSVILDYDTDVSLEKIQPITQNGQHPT
# Outline: as §1
# [5] = molecular target: T2, Leukotriene, cysteinyl CysLT1 (Homo sapiens, UniProt Q9Y271); assay: PanLabs LeadProfilingScreen radioligand binding; conditions: read-out: percent inhibition
# T2 sequence (Q9Y271 1-337): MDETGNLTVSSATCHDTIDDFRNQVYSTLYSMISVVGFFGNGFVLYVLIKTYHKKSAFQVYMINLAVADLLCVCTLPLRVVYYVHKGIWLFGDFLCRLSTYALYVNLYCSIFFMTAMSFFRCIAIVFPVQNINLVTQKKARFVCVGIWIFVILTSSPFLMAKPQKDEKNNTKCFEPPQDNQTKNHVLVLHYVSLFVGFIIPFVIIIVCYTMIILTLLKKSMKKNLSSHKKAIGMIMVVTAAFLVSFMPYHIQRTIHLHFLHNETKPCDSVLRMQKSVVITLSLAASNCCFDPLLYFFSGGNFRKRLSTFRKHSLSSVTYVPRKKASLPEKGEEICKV
# Outline: as §1
# Adrenergic α1B = molecular target: T3, Adrenergic α1B (Rattus norvegicus, UniProt P15823); assay: PanLabs LeadProfilingScreen radioligand binding; conditions: read-out: percent inhibition
# T3 sequence (P15823 1-515): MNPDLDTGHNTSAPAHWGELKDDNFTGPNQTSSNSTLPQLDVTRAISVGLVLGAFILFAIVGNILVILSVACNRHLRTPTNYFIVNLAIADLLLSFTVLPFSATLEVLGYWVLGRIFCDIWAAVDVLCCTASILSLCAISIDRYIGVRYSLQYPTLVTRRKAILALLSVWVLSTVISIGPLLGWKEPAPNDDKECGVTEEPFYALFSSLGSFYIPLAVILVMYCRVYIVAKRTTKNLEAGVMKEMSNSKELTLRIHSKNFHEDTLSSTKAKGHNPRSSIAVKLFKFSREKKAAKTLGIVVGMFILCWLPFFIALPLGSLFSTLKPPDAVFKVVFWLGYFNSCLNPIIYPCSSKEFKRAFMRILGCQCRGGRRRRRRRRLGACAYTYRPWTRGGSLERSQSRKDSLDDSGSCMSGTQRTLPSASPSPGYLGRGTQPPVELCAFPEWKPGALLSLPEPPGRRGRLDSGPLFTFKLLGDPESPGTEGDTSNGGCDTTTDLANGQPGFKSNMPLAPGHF
# Outline: as §1
# [6] = molecular target: T4, human HK 4 (human glucokinase, hGlk) (Homo sapiens, UniProt P35557); assay: Specificity assay against human glucokinase; type: biochemical; conditions: read-out: % hGlk inhibition (10 μM)
# T4 sequence (P35557 1-465): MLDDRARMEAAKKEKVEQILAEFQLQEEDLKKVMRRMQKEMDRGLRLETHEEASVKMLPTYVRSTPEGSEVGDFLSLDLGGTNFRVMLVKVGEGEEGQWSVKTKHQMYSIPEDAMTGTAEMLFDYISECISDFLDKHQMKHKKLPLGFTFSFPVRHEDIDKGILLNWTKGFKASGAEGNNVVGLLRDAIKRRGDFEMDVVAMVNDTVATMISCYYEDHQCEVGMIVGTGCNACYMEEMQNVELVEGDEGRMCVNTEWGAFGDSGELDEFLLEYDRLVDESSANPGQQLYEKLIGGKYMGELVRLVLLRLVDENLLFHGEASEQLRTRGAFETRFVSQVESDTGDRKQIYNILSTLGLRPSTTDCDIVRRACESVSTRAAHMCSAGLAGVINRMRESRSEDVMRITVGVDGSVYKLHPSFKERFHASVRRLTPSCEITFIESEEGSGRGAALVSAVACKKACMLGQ
# Outline: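 Uses human hexokinase 4 (glucokinase; GenBank BC001890). Activity is read through a coupled reaction in which glucose-6-phosphate dehydrogenase converts the glucose-6-phosphate formed to 6-phosphogluconate. The coincident NADPH formation is followed at 340 nm.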
# Thyroid hormone = assay: PanLabs LeadProfilingScreen radioligand binding; conditions: 10 μM, duplicate, rat
# Outline: as §1
# Plasma protein binding = type: in vitro ADME; conditions: mouse, mouse species
# [7] = molecular target: Dopamine transporter (DAT) (Homo sapiens, UniProt Q01959); assay: PanLabs LeadProfilingScreen radioligand binding; conditions: read-out: percent inhibition
# Dopamine transporter (DAT), sequence (Q01959 whole entry): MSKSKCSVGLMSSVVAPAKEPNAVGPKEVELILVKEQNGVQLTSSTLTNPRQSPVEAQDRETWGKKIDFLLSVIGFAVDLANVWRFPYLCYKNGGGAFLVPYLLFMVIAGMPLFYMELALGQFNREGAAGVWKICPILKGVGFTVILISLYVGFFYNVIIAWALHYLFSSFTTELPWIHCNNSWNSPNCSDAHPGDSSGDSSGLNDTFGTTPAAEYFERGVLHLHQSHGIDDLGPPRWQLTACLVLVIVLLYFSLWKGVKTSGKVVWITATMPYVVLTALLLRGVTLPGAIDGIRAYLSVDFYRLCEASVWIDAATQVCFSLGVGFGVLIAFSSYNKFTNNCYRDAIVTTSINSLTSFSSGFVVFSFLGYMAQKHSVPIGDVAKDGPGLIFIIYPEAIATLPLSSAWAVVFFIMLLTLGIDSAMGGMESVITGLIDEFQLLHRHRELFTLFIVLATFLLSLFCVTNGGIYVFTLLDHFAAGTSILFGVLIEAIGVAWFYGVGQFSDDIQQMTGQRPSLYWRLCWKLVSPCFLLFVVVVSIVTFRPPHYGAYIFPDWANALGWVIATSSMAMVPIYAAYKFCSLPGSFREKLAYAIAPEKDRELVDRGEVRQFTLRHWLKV
# Outline: as §1
# Dopamine D3 = Dopamine D3 (Homo sapiens, UniProt P35462); assay: PanLabs LeadProfilingScreen radioligand binding; conditions: read-out: percent inhibition
# Dopamine D3, sequence (P35462 whole entry): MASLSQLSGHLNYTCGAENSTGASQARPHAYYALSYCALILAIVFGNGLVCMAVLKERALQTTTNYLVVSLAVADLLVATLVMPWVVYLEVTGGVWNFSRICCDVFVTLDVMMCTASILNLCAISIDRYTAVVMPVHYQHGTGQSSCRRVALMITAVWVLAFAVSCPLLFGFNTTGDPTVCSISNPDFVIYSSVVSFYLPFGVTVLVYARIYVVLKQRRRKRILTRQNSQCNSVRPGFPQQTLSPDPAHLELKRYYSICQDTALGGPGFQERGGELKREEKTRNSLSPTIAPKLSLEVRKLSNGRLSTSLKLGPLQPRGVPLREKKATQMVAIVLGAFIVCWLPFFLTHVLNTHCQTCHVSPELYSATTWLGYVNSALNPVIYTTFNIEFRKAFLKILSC
# Outline: as §1
# Histamine H2 = Histamine H2 (Homo sapiens, UniProt P25021); assay: PanLabs LeadProfilingScreen radioligand binding; conditions: read-out: percent inhibition
# Histamine H2, sequence (P25021 whole entry): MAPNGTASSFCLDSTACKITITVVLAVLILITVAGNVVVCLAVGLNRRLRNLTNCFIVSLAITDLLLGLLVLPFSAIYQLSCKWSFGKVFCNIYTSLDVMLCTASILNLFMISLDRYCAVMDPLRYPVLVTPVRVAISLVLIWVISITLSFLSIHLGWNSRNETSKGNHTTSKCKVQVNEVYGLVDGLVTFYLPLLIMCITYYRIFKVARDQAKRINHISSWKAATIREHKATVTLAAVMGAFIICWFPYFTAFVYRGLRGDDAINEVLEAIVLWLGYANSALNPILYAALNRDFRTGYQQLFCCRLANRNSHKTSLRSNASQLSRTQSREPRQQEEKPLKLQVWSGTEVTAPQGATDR
# Outline: as §1
# IMR-90 human cells = assay: Human cell line toxicity testing; type: cell-based; conditions: Homo sapiens, IMR-90, read-out: IMR90 toxicity (EC50)
# [8] = test system: T. brucei bloodstream form (BSF) parasites (cell line 90-13, a 427 strain); assay: microbe, parasite or virus in culture; type: cell-based, Trypanosoma brucei; conditions: BLD = below level of detection
# Plasma stability, human = type: in vitro ADME
# [9] = Microsomal stability, human; type: in vitro ADME
smiles,measurement,setting,value
CC(C)(C)c1ccc(C(=O)Nc2cc(Cl)c(-c3ccccc3)cc2C(=O)O)cc1 [Compound 4f],"plasma stability, % parent remaining after 3 h","Plasma stability, mouse",97.4%
same,solubility,[1],9.6 µM
same,"microsomal stability, % parent remaining after 1 h",[2],55.5%
same,improvement in rTbHK1 potency,[3],3.5 fold
same,inhibition at 10 µM,[4],90%
same,inhibition at 10 µM,Dopamine D1,57%
same,inhibition at 10 µM,[5],87%
same,inhibition at 10 µM,Adrenergic α1B,53%
same,inhibition at 10 µM,[6],35.2 ± 8.3%
same,percent inhibition,Thyroid hormone,65%
same,fraction unbound,Plasma protein binding; 1 μM,0.01
same,fraction unbound,Plasma protein binding; 10 μM,0.009
same,inhibition at 10 µM,[7],88%
same,inhibition at 10 µM,Dopamine D3,86%
same,inhibition at 10 µM,Histamine H2,98%
same,EC50,IMR-90 human cells,> 25 µM
same,% T. brucei BSF growth inhibition (10 μM),"[8]; 10 μM compound, 10 µM",95.4 ± 0.8%
same,inhibition at 10 µM,"[8]; Trypanosoma brucei, A-427, read-out: % T. brucei BSF growth inhibition (10 μM), 10 μM compound",95%
same,Papp,"PAMPA permeability; PAMPA permeability (Pe), donor pH 6.2, acceptor pH 7.4",1.6 ×10⁻⁶ cm/s
same,Papp,"PAMPA permeability; pH 7.4, PAMPA permeability (Pe), donor pH 7.4, acceptor pH 7.4",49 ×10⁻⁶ cm/s
same,"plasma stability, % parent remaining after 3 h","Plasma stability, human",80.8%
same,"microsomal stability, % parent remaining after 1 h",[9],46.5%
